Here are results for one compound from ChEMBL document CHEMBL1795243, “New microtubule polymerization inhibitors comprising a nitrooxymethylphenyl group” (Bioorg Med Chem, 2011).

Each structure is given as a SMILES string. The source made the active and inactive calls. The calls are words filed in the database; no cut-off is given here.

Data set [1] has as its system HCT-116. Description: Cell cycle arrest in human HCT116 cells assessed as accumulation at G0/G1 phase at 20 uM after 24 hrs by FACS analysis (reference value: 76.5 %). The data set is classed as functional. In general terms: Flow cytometry measures light scatter and fluorescence of single cells or particles in a stream.
In data set [2] the test system is HCT-116. Description: Cell cycle arrest in human HCT116 cells assessed as accumulation at sub-G1 phase at 20 uM after 24 hrs by FACS analysis (reference value: 6.2 %). It counts as functional.
Data set [3] has as its system HCT-116. The experiment in a line: Cell cycle arrest in human HCT116 cells assessed as accumulation at S phase at 20 uM after 24 hrs by FACS analysis (reference value: 8.5 %). The data set is classed as functional.
A short description of data set [4]: Antiproliferative activity against human CCD-1059SK cells at 200 uM after 72 hrs by cell counting kit analysis. It counts as cell-based. Put shortly:
(§1)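 Cells grown with compound for 72 h, then growth quantified by WST-1 Cell Counting Kit. Final concentrations 1, 10, 25, 50, 100 and 200 μM. All media had 10% FBS, 37 °C, 5% CO2. Read-out IC50.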
(Formazan colour is commonly taken as a measure of viable cells.)

The subject of data set [5] is HCT-116. Description: Cell cycle arrest in human HCT116 cells assessed as increase of phosphorylated histone H3 at Ser10 level at 20 uM after 24 hrs using propidium iodide staining by flow cytometry (reference value: 1.4 %). The data set is classed as functional.
The next data set has as its target Tubulin (Sus scrofa) (UniProt P02554+P02550). Description: Inhibition of purified porcine brain tubulin polymerization at 20 uM after 100 mins by fluorescence assay. Put shortly:
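Porcine brain tubulin 2.0 mg/mL in General Tubulin Buffer with Tubulin Glycerol Buffer, GTP and DAPI. Added to compound prewarmed at 37 °C (final 2.0% DMSO, which is also the vehicle control). DAPI fluorescence (ex 340, em 460 nm) read kinetically over 100 min. Four independent experiments.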

A further data set deals with MCF7. The experiment in a line: Antiproliferative activity against human MCF7 cells after 72 hrs by cell counting kit analysis. The following applies: MCF7, 72 h. It counts as functional, cell-based. In a few lines:
as §1

In another data set the target is Tubulin (Homo sapiens) (UniProt P68371+Q9H4B7+P0DPH7+P68366+Q13509+Q71U36+P04350+Q3ZCM7+P07437+P68363+Q9BQE3+Q6PEY2+Q13885+Q9BVA1+Q9BUF5). The experiment in a line: Inhibition of alpha-tubulin polymerization in human HT1080 cells assessed as disruption of microtubule structures at 10 uM after 4 hrs using Hoechst staining by fluorescence microscopic analysis. It counts as cell-based. The following applies: HT-1080.

For a further data set, the system named is MDA-MB-231. Description: Antiproliferative activity against human MDA-MB-231 cells after 72 hrs by cell counting kit analysis. It counts as functional, cell-based. The following applies: MDA-MB-231, 72 h. In a few lines:
as §1

The subject of data set [6] is HCT-116. The experiment in a line: Induction of apoptosis in human HCT116 cells at 20 uM after 24 hrs using FITC-TUNEL staining by flow cytometry. It counts as functional. Put shortly:
(§2)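 HCT116 at 1.0×10^6 per 60 mm dish, treated 24 or 48 h (0.4% DMSO control). Floating plus adherent cells assayed with DeadEnd Fluorometric TUNEL System, and FITC-TUNEL-positive percentage read by flow cytometry. Five independent experiments.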

Data set [7] deals with HCT-116. Description: Antiproliferative activity against human HCT116 cells after 72 hrs by cell counting kit analysis. It counts as functional, cell-based. The following applies: HCT-116, 72 h. In a few lines: as §1
A further data set deals with SW-620. The experiment in a line: Antiproliferative activity against human SW620 cells after 72 hrs by cell counting kit analysis. The data set is classed as functional, cell-based. The following applies: SW-620, 72 h. Put shortly: as §1
The subject of another data set is SW480. The experiment in a line: Antiproliferative activity against human SW480 cells after 72 hrs by cell counting kit analysis. It counts as functional, cell-based. The following applies: SW480, 72 h. Put shortly: as §1
The subject of another data set is SK-BR-3. The experiment in a line: Antiproliferative activity against human SK-BR-3 cells after 72 hrs by cell counting kit analysis. The data set is classed as functional, cell-based. The following applies: SK-BR-3, 72 h. In a few lines:
as §1

Data set [8] deals with HCT-116. The experiment in a line: Cell cycle arrest in human HCT116 cells assessed as increase of phosphorylated histone H3 at Ser10 level at 20 to 40 uM after 24 hrs by Western blotting. The data set is classed as functional, cell-based. Put shortly:
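HCT116 (1.0×10^6/dish) serum-starved 24 h, then treated 24 h in serum-free medium (0.4% DMSO control). Lysed 1 h at 0 °C in modified lysis buffer (pH 8.0, 1% NP-40). 7.5 µg protein run on SDS-PAGE and PVDF blot, probed for phospho-histone H3 Ser10 and total H3, ECL detection. Five independent experiments.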
(In general: Immunoblotting shows a protein as a band on a membrane.)

The test system of a further data set is Mus musculus. Description: Toxicity in human HCT116 cells xenografted nude mouse assessed change in body weight at 50 to 80 mg/kg, ip administered at days 0, 2, 4, 7, 9, 11, 14 and 16 measured on day 21. It counts as organism-based, HCT-116. Also on record: dose 50-80 mg/kg, route intraperitoneal. The following applies: in vivo.
The subject of data set [9] is HCT-116. The experiment in a line: Antitumor activity against human HCT116 cells xenografted in nude mouse assessed as inhibition of tumor growth at 80 mg/kg, ip administered at days 0, 2, 4, 7, 9, 11, 14 and 16 measured on day 21 relative to control. The data set is classed as functional. The following applies: route intraperitoneal.
Data set [10] relates to HCT-116. Description: Cell cycle arrest in human HCT116 cells assessed as accumulation at G2/M phase at 20 uM after 24 hrs by FACS analysis (reference value: 10.9 %). The data set is classed as functional.
Data set [11] relates to HCT-116. Description: Induction of apoptosis in human HCT116 cells at 20 uM after 48 hrs using FITC-TUNEL staining by flow cytometry (reference value: 7.3 %). It counts as functional. In a few lines: as §2

Sequence of Tubulin (Sus scrofa) (P02550 whole entry, looked up): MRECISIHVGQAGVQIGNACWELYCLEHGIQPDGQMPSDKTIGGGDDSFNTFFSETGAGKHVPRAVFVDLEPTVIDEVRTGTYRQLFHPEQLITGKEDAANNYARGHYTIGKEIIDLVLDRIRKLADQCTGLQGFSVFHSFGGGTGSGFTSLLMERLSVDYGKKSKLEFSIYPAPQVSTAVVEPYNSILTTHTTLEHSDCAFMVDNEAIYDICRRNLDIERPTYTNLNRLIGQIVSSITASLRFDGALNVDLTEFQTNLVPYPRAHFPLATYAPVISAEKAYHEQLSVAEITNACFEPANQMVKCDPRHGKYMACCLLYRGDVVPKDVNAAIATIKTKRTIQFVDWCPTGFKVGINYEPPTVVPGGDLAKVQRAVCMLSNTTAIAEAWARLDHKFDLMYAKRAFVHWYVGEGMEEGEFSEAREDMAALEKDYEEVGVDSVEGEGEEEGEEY
Sequence of Tubulin (Sus scrofa) (P02554 whole entry, looked up): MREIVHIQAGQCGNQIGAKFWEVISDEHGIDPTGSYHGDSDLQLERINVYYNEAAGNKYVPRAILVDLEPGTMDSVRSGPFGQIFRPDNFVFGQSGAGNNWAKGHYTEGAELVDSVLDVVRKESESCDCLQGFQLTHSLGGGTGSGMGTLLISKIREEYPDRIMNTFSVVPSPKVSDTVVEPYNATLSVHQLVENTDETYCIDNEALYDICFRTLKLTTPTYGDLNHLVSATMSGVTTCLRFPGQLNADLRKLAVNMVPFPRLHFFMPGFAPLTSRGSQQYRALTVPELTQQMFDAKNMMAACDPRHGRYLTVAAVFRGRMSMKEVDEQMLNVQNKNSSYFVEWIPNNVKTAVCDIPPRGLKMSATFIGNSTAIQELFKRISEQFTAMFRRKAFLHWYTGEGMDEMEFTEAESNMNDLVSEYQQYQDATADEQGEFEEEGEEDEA

Regarding `O=C(Nc1ccccc1)c1ccc(CO[N+](=O)[O-])cc1`, the Activity with HCT-116 [1] is given as 30.4%; with HCT-116 [2], 10.4%; in the data set with HCT-116 [3], 7.4%; in data set [4], “Non-toxic”; in the data set with HCT-116 [5], 46.2%; with HCT-116 [6], 4%. Moreover, the Activity result in the data set on Mus musculus is recorded as “Non-toxic”; with HCT-116 [10] it was 51.8%; in the data set with HCT-116 [11] it was 24.2%. The inhibition entry on Tubulin (Sus scrofa) and on Tubulin (Homo sapiens) was “Active” each time. Also, the IC50 with MCF7 is more than 100 µM; with MDA-MB-231, 0.8 µM; in the data set on HCT-116 [7] it was 0.6 µM; in the data set on SW-620 it was 0.8 µM; in the data set on SW480 it was 0.8 µM; in the data set on SK-BR-3, 0.7 µM. In the data set on HCT-116 [8], the outcome was Active. Moreover, in the data set with HCT-116 [9], the T/C was 55%.

Usually IC50 stands for the concentration needed to halve the response being measured. Low values mean inhibition by little substance, high ones a need for much substance. What is called T/C is the result in the treated group divided by that in the control group, in per cent.
